Reference: ChEMBL document CHEMBL1153793, “New pyridone, thioxopyridine, pyrazolopyridine and pyridine derivatives that modulate inflammatory mediators in stimulated RAW 264.7 murine macrophage” (Eur J Med Chem, 2009)
Active and inactive are the calls of the source. The calls are words filed in the database; no cut-off is given here.

How the values were obtained:
[1] = system: RAW264.7; assay: Effect on inflammatory mediators in LPS-stimulated mouse RAW264.7 cells assessed as 5-LO accumulation at 20 uM after 24 hrs by dot immunoblotting; type: functional
In short: (§1)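 Cells treated 24 h with 20 µM compound, with or without LPS (1 µg/ml). 20 µg soluble lysate protein dot-blotted onto nitrocellulose and probed with rabbit anti-mouse COX-2 or 5-LO, HRP anti-rabbit secondary and OPD colour. Intensity normalised to β-actin dots; four repeats.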

[2] = system: RAW264.7; assay: Effect on inflammatory mediators in LPS-stimulated mouse RAW264.7 cells assessed as COX-2 accumulation at 20 uM after 24 hrs by dot immunoblotting; type: functional; in short: as §1
[3] = Hydroxyl radical scavenging activity assessed as trolox equivalents at 1 uM by ORAC assay; type: functional
In short: (§2)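 β-Phycoerythrin fluorescence decay followed kinetically for 2 h at 37 °C with 1 µM compound, against peroxyl and hydroxyl radicals. One ORAC unit = net protection given by 1.0 µM Trolox.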

[4] = system: RAW264.7; assay: Effect on inflammatory mediators in mouse RAW264.7 cells assessed as TNF-alpha accumulation at 20 uM after 24 hrs by ELISA; type: functional
In short: (§3)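 RAW 264.7 given 20 µM compound for 24 h, alone or together with LPS at 1 µg/ml. TNF-α and PGE2 in harvested supernatants quantified with commercial ELISA kits per manufacturer; four repeats, means reported.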

[5] = Antioxidant activity assessed as superoxide radical scavenging activity; type: functional
In short: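 Non-cellular assay; superoxide generated by oxidation of 50 µM hypoxanthine with 12 mU xanthine oxidase. Scavenging followed as the rate of nitroblue tetrazolium reduction to formazan. SC50 taken from dose-dependent curves of serial dilutions; superoxide dismutase as standard inhibitor.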

[6] = Peroxyl radical scavenging activity assessed as trolox equivalents at 1 uM by ORAC assay; in short: as §2
[7] = system: RAW264.7; assay: Effect on inflammatory mediators in mouse RAW264.7 cells assessed as 5-LO accumulation at 20 uM after 24 hrs by dot immunoblotting; type: functional; in short: as §1
[8] = system: RAW264.7; assay: Effect on inflammatory mediators in mouse RAW264.7 cells assessed as nitrite accumulation at 20 uM after 24 hrs by Griess assay; type: functional
In short: (§4)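 Cells in phenol red-free RPMI-1640 with 10% FBS treated 24 h with 20 µM compound, with or without LPS (1 µg/ml). Supernatant mixed 1:1 with Griess reagent for 10 min, A550 read against a sodium nitrite standard curve, then normalised to BCA protein.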

[9] = system: RAW264.7; assay: Effect on inflammatory mediators in mouse RAW264.7 cells assessed as PGE2 accumulation at 20 uM after 24 hrs by ELISA; type: functional; in short: as §3
[10] = system: RAW264.7; assay: Effect on inflammatory mediators in LPS-stimulated mouse RAW264.7 cells assessed as TNF-alpha accumulation at 20 uM after 24 hrs by ELISA; type: functional; in short: as §3
[11] = system: RAW264.7; assay: Effect on inflammatory mediators in LPS-stimulated mouse RAW264.7 cells assessed as PGE2 accumulation at 20 uM after 24 hrs by ELISA; type: functional; in short: as §3
[12] = system: RAW264.7; assay: Effect on inflammatory mediators in LPS-stimulated mouse RAW264.7 cells assessed as nitrite accumulation at 20 uM after 24 hrs by Griess assay; type: functional; in short: as §4
[13] = system: RAW264.7; assay: Effect on inflammatory mediators in mouse RAW264.7 cells assessed as COX-2 accumulation at 20 uM after 24 hrs by dot immunoblotting; type: functional; in short: as §1
[14] = system: RAW264.7; assay: Cytotoxicity against mouse RAW264.7 cells assessed as cell viability after 24 hrs by MTT assay; type: cell-based; details: RAW264.7, 24 h, in the assay text read “MTT assay” for “ultra gel clot assay”
In short: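 RAW 264.7 macrophages (5×10^4 cells/well) exposed 24 h at 37 °C to a range of compound concentrations, then read by MTT reduction to formazan, solubilised in acidic isopropanol. Viability expressed as mean % of untreated cells (n = 4); 1000 U/ml M-CSF as positive control. IC50 derived.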

[15] = system: RAW264.7; assay: Effect on mouse RAW264.7 cell function assessed as FITC-LPS binding to macrophage after 15 mins by fluorimetry; type: functional, cell-based
In short: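 5×10^5 RAW 264.7 cells pre-incubated 15 min at 37 °C with compound in RPMI-1640 plus 10% FBS as the CD14/LBP source. FITC-LPS (200 ng/ml) then added for 1 h. After PBS wash, fluorescence read at ex 485/em 530 nm and median fluorescence intensity reported.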

[16] = system: RAW264.7; assay: Induction of phagocytosis in mouse RAW264.7 cells assessed as phagocytic activity against FITC-zymosan after 1 hr by fluorimetry; type: functional, cell-based
In short: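 Cells at 1×10^5/well in phenol red-free RPMI-1640 rested 24 h, then given compound for 1 h. FITC-zymosan added for a further 1 h; cells washed three times and lysed with Triton X-100. Fluorescence read at 485/530 nm and expressed relative to untreated cells (100%).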

[17] = system: RAW264.7; assay: Effect on inflammatory mediators in LPS-stimulated mouse RAW264.7 cells assessed as COX-2 accumulation at 20% IC50 after 24 hrs by dot immunoblotting; type: functional
In short: (§5)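 20 µg lysate protein dot-blotted, probed with anti-mouse COX-2 or 5-LO, detected by HRP/OPD and normalised to β-actin.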

[18] = system: RAW264.7; assay: Effect on inflammatory mediators in mouse RAW264.7 cells assessed as nitrite accumulation at 20% IC50 after 24 hrs by Griess assay; type: functional
[19] = system: RAW264.7; assay: Effect on inflammatory mediators in mouse RAW264.7 cells assessed as 5-LO accumulation at 20% IC50 after 24 hrs by dot immunoblotting; type: functional; in short: as §5
[20] = system: RAW264.7; assay: Effect on inflammatory mediators in LPS-stimulated mouse RAW264.7 cells assessed as TNF-alpha accumulation at 20% IC50 after 24 hrs by ELISA; type: functional
[21] = system: RAW264.7; assay: Effect on inflammatory mediators in LPS-stimulated mouse RAW264.7 cells assessed as nitrite accumulation at 20% IC50 after 24 hrs by Griess assay; type: functional
[22] = system: RAW264.7; assay: Effect on inflammatory mediators in mouse RAW264.7 cells assessed as COX-2 accumulation at 20% IC50 after 24 hrs by dot immunoblotting; type: functional; in short: as §5
[23] = system: RAW264.7; assay: Effect on inflammatory mediators in mouse RAW264.7 cells assessed as TNF-alpha accumulation at 20% IC50 after 24 hrs by ELISA; type: functional
[24] = system: RAW264.7; assay: Effect on inflammatory mediators in mouse RAW264.7 cells assessed as PGE2 accumulation at 20% IC50 after 24 hrs by ELISA; type: functional
[25] = system: RAW264.7; assay: Effect on inflammatory mediators in LPS-stimulated mouse RAW264.7 cells assessed as PGE2 accumulation at 20% IC50 after 24 hrs by ELISA; type: functional
[26] = system: RAW264.7; assay: Effect on inflammatory mediators in LPS-stimulated mouse RAW264.7 cells assessed as 5-LO accumulation at 20% IC50 after 24 hrs by dot immunoblotting; type: functional; in short: as §5

Row | Compound | Activity [1] [%] | Activity [2] [%] | Activity [3] | Activity [4] [pg] | SC50 [5] [µg/mL] | Activity [6] | Activity [7] [%] | Activity [8] [nmol] | Activity [9] [pg] | Activity [10] [pg] | Activity [11] [pg] | Activity [12] [nmol] | Activity [13] [%] | IC50 [14] [µM] | Activity [15] | Activity [16] | also measured
1 | COc1ccc(-c2cc(-c3ccc4c(c3)CCCC4)nc(OCC(=O)NN)c2C#N)cc1OC | 83.2 | 71.3 | 5.84 | 124.68 | 8.67 | 5.12 | 13.8 | 1.34 | 25.6 | 4924.22 | 3111.94 | 78.54 | 10.2 | 3.1 | – | – | –
2 | COc1ccc(-c2cc(-c3ccc4c(c3)CCCC4)nc(OCC(=O)NCc3ccccc3)c2C#N)cc1OC | 77.4 | 73.3 | 2.31 | 116.8 | 19.9 | 3.56 | 18.9 | 26.65 | 53.1 | 854.16 | 2018.96 | 155.25 | 23.7 | – | inactive | inactive | –
3 | CC(C)c1ccc(-c2cc(-c3ccc4c(c3)CCCC4)nc3[nH]nc(N)c23)cc1 | – | – | 2.28 | 105.6 | 21.9 | 2.45 | – | 5.62 | 32.21 | 1925.78 | 2974.23 | 62.42 | – | > 50 | Active | Active | –
4 | COc1ccc(-c2cc(-c3ccc4c(c3)CCCC4)nc3[nH]nc(N)c23)cc1OC | 81.8 | 63.7 | 5.85 | 94.88 | > 100 | 1.92 | 24 | 10.53 | 28.6 | 4185.85 | 3415.23 | 145.67 | 15.7 | > 50 | – | – | –
5 | CC(C)c1ccc(-c2cc(-c3ccc4c(c3)CCCC4)[nH]c(=S)c2C#N)cc1 | 31.6 | 36.7 | 5.41 | 101.5 | 10.2 | 4.32 | 14.2 | 12.66 | 41.84 | 1458.16 | 1843.42 | 25.58 | 18.2 | > 100 | Active | Active | –
6 | CC(C)c1ccc(-c2cc(-c3ccc4c(c3)CCCC4)nc(OCC(=O)NN)c2C#N)cc1 | – | – | 0.99 | – | 42.5 | 0.81 | – | – | – | – | – | – | – | 27.7 | – | – | Activity [17]: 92.6%; Activity [18]: 440.24 nmol; Activity [19]: 33.12%; Activity [20]: 5754.5 pg; Activity [21]: 596.4 nmol; Activity [22]: 63.1%; Activity [23]: 1364.75 pg; Activity [24]: 43.6 pg; Activity [25]: 3405.5 pg; Activity [26]: 91.8%
7 | N#Cc1c(-c2c[nH]c3ccccc23)cc(-c2ccc3c(c2)CCCC3)[nH]c1=S | 69.4 | 59.8 | 4.2 | 75.4 | 4.22 | 6.13 | 23.8 | 15.5 | 49.82 | 4925.35 | 3005.3 | 480.05 | 28.1 | > 100 | – | – | –
8 | COc1ccc(-c2cc(-c3ccc4c(c3)CCCC4)nc(Cl)c2C#N)cc1OC | 84.5 | 88.7 | 0.35 | 810.75 | 87.9 | 0.61 | 25.3 | 512.35 | 38.33 | 5716.66 | 3325.87 | 766.85 | 36.6 | > 50 | inactive | inactive | –
9 | CC(C)c1ccc(-c2cc(-c3ccc4c(c3)CCCC4)[nH]c(=O)c2C#N)cc1 | 25.1 | 42.7 | 0.92 | 91.67 | 85.4 | 0.75 | 20.3 | 8.51 | 40.13 | 1255.6 | 2105.3 | 32.55 | 21.4 | > 100 | Active | Active | –
10 | COc1ccc(-c2cc(-c3ccc4c(c3)CCCC4)[nH]c(=O)c2C#N)cc1OC | 92.1 | 76.3 | 0.54 | 69.56 | > 100 | 0.41 | 15.8 | 14.8 | 30.35 | 3860.25 | 3120.45 | 355.78 | 14.6 | > 100 | – | – | –
11 | N#Cc1c(-c2c[nH]c3ccccc23)cc(-c2ccc3c(c2)CCCC3)[nH]c1=O | 82.3 | 82.4 | 0.21 | 88.44 | 78.5 | 0.35 | 23.5 | 16.25 | 32.63 | 5100.15 | 3210.3 | 505.75 | 16.3 | > 100 | – | Active | –
12 | CC(C)c1ccc(-c2cc(-c3ccc4c(c3)CCCC4)nc(NCc3ccccc3)c2C#N)cc1 | 88.7 | 97.3 | 1.01 | 1890.16 | 77.6 | 1.34 | 29.8 | 614.63 | 48.3 | 6325.08 | 3222.55 | 922.5 | 53.2 | > 50 | inactive | – | –
